Experimental data as given in ChEMBL document CHEMBL2176900, “Design and synthesis of a novel series of bicyclic heterocycles as potent γ-secretase modulators” (J Med Chem, 2012).
Values after ≈ are worked out from the molar mass of the structure shown. Active and inactive are the calls of the source. The calls are words filed in the database; no cut-off is given here.

Experiments:
Canis familiaris [1] = experiment: Antialzheimer activity in beagle dog assessed as amyloid beta 42 level in cerebrospinal fluid at 20 mg/kg, po at 24 hrs by ELISA relative to control
Salmonella typhimurium = experiment: Genotoxicity against Salmonella typhimurium by AMES 2 test; type: toxicity, organism-based; conditions: salmonella enterica subsp. enterica serovar typhimurium
[2] = Plasma concentration in Sprague-Dawley rat at 10 mg/kg, po at 7 hrs by LC-MS/MS analysis; type: ADME, organism-based; parameters: dose 10 mg/kg, route oral
Summary of the method: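 Overnight-fasted male Sprague-Dawley rats (180–220 g) were given 10 mg/kg by gastric intubation of a 5 mg/mL suspension in 0.5% methocellulose. Blood was collected after decapitation at 2, 4, 7 and 25 h under isoflurane anaesthesia. Plasma compound was measured as in the mouse assay, n = 5.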

Rattus norvegicus [3] = experiment: Antialzheimer activity in Sprague-Dawley rat assessed as amyloid beta 40 level in brain at 10 mg/kg, po at 25 hrs by ELISA relative to control; type: functional
Summary of the method: (§1)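 Male Sprague-Dawley rats (180-220 g), fasted overnight, were given 10 mg/kg by gastric intubation as a 5 mg/mL suspension in 0.5% methocellulose. At 2, 4, 7 and 25 h, 50 μL CSF was taken from the cisterna magna under isoflurane, then brain was collected. Aβ37/38/40/42 were measured by MesoScale Discovery sandwich immunoassays. Results are mean % change versus T = 0 h, n = 5.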

Mus musculus [4] = experiment: Inhibition of gamma-secretase in CD1 mouse assessed as total amyloid beta level in brain at 30 mg/kg, po at 8 hrs by ELISA relative to control; type: functional; parameters: scale not given: the % may be the effect or the level left
Summary of the method: (§2)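 Fasted male CD1 SPF mice were dosed orally at 10 or 30 mg/kg in 20% Captisol. Right hemisphere was homogenized in 0.4% DEA/50 mM NaCl and the high-speed supernatant neutralized. Aβtotal ELISA used N-terminal JRF/rAβ/2 capture, biotinylated 4G8 and streptavidin-peroxidase, then a fluorogenic substrate (ex 320/em 420 nm). Standards spanned 10000–0.3 pg/mL. Values are % change vs T = 0 h, n = 4.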

Rattus norvegicus [5] = experiment: Antialzheimer activity in Sprague-Dawley rat assessed as amyloid beta 38 level in brain at 10 mg/kg, po at 7 hrs by ELISA relative to control; type: functional
Summary of the method: as §1

Canis familiaris [6] = experiment: Antialzheimer activity in beagle dog assessed as amyloid beta 40 level in cerebrospinal fluid at 20 mg/kg, po at 4 hrs by ELISA relative to control
Mus musculus [7] = experiment: Inhibition of gamma-secretase in CD1 mouse assessed as total amyloid beta level in brain at 10 mg/kg, po at 8 hrs by ELISA relative to control; type: functional; parameters: scale not given: the % may be the effect or the level left
Summary of the method: as §2

Canis familiaris [8] = experiment: Antialzheimer activity in beagle dog assessed as amyloid beta 40 level in cerebrospinal fluid at 20 mg/kg, po at 24 hrs by ELISA relative to control
Mus musculus [9] = experiment: Antialzheimer activity in CD1 mouse assessed as amyloid beta 38 level in brain at 10 mg/kg, po at 8 hrs by ELISA relative to control; type: functional
Summary of the method: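 Male CD1 SPF mice, fasted overnight, got a single oral dose of 10 or 30 mg/kg. At each time point the right brain hemisphere was homogenized in 0.4% DEA/50 mM NaCl with protease inhibitors and spun at 221300g for 50 min. The supernatant was neutralized with Tris-HCl pH 6.8. Aβ38 or Aβ42 was read by sandwich ELISA with a fluorogenic peroxidase substrate (ex 320/em 420 nm). Results are mean % change versus T = 0 h, n = 4.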

Rattus norvegicus [10] = experiment: Antialzheimer activity in Sprague-Dawley rat assessed as amyloid beta 37 level in brain at 10 mg/kg, po at 7 hrs by ELISA relative to control; type: functional
Summary of the method: as §1

Mus musculus [11] = experiment: Antialzheimer activity in CD1 mouse assessed as reduction in amyloid beta 42 level in brain at 30 mg/kg, po at 4 hrs by ELISA relative to control; type: functional
Summary of the method: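 Screening used fasted male CD1 mice dosed once orally at 30 mg/kg as a suspension in 20% Captisol in water. Mice were killed at 4 h. Aβ42 in the DEA-soluble hemisphere extract was measured by sandwich ELISA. Values are the mean of at least six animals, as % lowering versus untreated mice; a reduction above 20% counts as significant.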

[12] = target: Gamma-secretase (Homo sapiens) (UniProt Q96BI3+Q9NZ42+Q8WW43+P49768+Q92542+P49810); experiment: Inhibition of gamma-secretase in human SK-N-BE(2) cells expressing wild type APP 695 assessed as reduction in total amyloid beta level up to 10 uM after overnight incubation by sandwich immunoassay; type: cell-based
Summary of the method: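 SK-N-BE(2) cells with wild-type APP695 were plated at 10⁴ cells/well in supplemented Ultraculture with test compound at several concentrations. They were incubated overnight at 37 °C, 5% CO₂. Supernatant Aβtotal was measured by AlphaLisa sandwich immunoassay (JRF/AβN/25 capture, biotinylated 4G8). Data are % of the maximum Aβtotal seen without compound.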

Rattus norvegicus [13] = experiment: Antialzheimer activity in Sprague-Dawley rat assessed as amyloid beta 38 level in CSF at 10 mg/kg, po at 7 hrs by ELISA relative to control; type: functional
Summary of the method: as §1

Rattus norvegicus [14] = experiment: Antialzheimer activity in Sprague-Dawley rat assessed as amyloid beta 42 level in CSF at 10 mg/kg, po at 7 hrs by ELISA relative to control; type: functional
Summary of the method: as §1

Brain = experiment: Drug uptake in CD1 mouse brain at 30 mg/kg, po at 48 hrs by LC-MS/MS analysis; type: ADME, organism-based; parameters: dose 30 mg/kg, route oral; conditions: in vivo, BLD = below limit of detection
Summary of the method: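 Overnight-fasted male CD1 mice received one oral dose (10 or 30 mg/kg) in 20% Captisol. After sacrifice, the left brain hemisphere was stored at −18 °C. Compound level was quantified by a qualified LC-MS/MS method, alongside EDTA plasma spun at 1900g, 4 °C. n = 4 per time point.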

[15] = Thermodynamic solubility in 0.01N HCl; conditions: read-out: Therm_solubility
Rattus norvegicus [16] = experiment: Antialzheimer activity in Sprague-Dawley rat assessed as amyloid beta 38 level in brain at 10 mg/kg, po at 25 hrs by ELISA relative to control; type: functional
Summary of the method: as §1

Mus musculus [17] = experiment: Antialzheimer activity in CD1 mouse assessed as amyloid beta 42 level in brain at 30 mg/kg, po at 48 hrs by ELISA relative to control; type: functional
Summary of the method: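 Male CD1 mice, fasted overnight, received a single 10 or 30 mg/kg oral dose. Brain was sampled at an added 48 h time point. The DEA-soluble brain fraction was neutralized and Aβ42 was measured by sandwich ELISA with fluorogenic read-out. Values are % versus vehicle.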

Structure (SMILES): COc1nc(Nc2cccc3c2nc(-c2ccc(F)cc2)n3C)ccc1-n1cnc(C)c1
- Activity (Canis familiaris [1]): 89%
- Activity (Salmonella typhimurium): Non-toxic
- concentration at 7 h [2]: 4 µM
- Activity (Rattus norvegicus [3]): 107%
- Activity (Mus musculus [4]): 83%
- Activity (Rattus norvegicus [5]): 127%
- Activity (Canis familiaris [6]): 89%
- Activity (Mus musculus [7]): 86%
- Activity (Canis familiaris [8]): 113%
- Activity (Mus musculus [9]): 124%
- Activity (Rattus norvegicus [10]): 620%
- inhibition in vivo at 30 mg/kg (Mus musculus [11]): 62%
- inhibition [12]: inactive
- Activity (Rattus norvegicus [13]): 153%
- Activity (Rattus norvegicus [14]): 57%
- Drug uptake (Brain): BLD
- solubility thermodynamic [15]: 1170 µg/mL (≈ 2730 µM)
- Activity (Rattus norvegicus [16]): 105%
- Activity (Mus musculus [17]): 101%
